Screens (PubChem)
CHOP inh – CHOP inhibition in unfolded protein response; inhibition, % at 10 µM; CHO-K1 CHOP-promoter luciferase, tunicamycin-induced, 15-18 h; actives 3.8% (n = 220,000);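 active = compounds that reduced the stress-induced luciferase reporter signal by more than about 70% of percent inhibition, limit read from the data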
XBP1 UPR activ – adaptive UPR (XBP1) activation | AID 463104 | CHO-XBP1 luciferase reporter, IRE1-XBP1 UPR activation, luminescence; percent of tunicamycin response, DMSO as zero | actives 0.33% (n = 330,000) | activation, % at 20 µM;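 active = versus positive control, 20 µM dose yields 30% or more activation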
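Test system: CHO-XBP1 luciferase reporter cells | Buffer or medium: Serum-containing F12 medium, 10% FBS | Schedule: 6 h compound exposure at 37 °C, 5% CO2 | Detection: Steady-Glo luciferase glow luminescence, 10 min after reagent addition | Read-out basis: Activation, % of tunicamycin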
A1 inh – inhibitors of the anti-apoptotic protein A1, read as caspase activation. caspase activation, % (concentration not given with the values). actives 0.066% (n = 330,000). MEF A1-2A-BIM cells, Caspase-Glo 3/7 luminescence, 3 h; percent of clofoctol response, vehicle zero. AID 2462;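 active = over half of replicate activation scores above 10%, or exactly half above 10 with the replicate mean above 10; inconclusive = replicate mean below 10 yet half the replicates above 10; inactive = over half of replicates below 10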
CHOP UPR activ – activators of apoptotic arm of unfolded protein response (CHOP). CHO-CHOP luciferase reporter, UPR activation, luminescence; percent of tunicamycin response over DMSO baseline. actives 0.34% (n = 330,000). activation, % at 10 µM;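 active = at 10 µM dose, activation of 40% or more, normalized to positive control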
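System: CHO-CHOP luciferase reporter cell line | Buffer or medium: F12 medium containing 10% fetal bovine serum | Doses: One dose, 10 µM in 0.5% DMSO | Times: 6 h compound exposure at 37 °C after overnight seeding | Signal: Luciferase luminescence | Read-out: % activation vs tunicamycin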
XBP1 UPR conf – adaptive UPR (XBP1) activation, confirmed | shares compounds with XBP1 UPR activ | CHO-XBP1 IRE1-XBP1 luciferase reporter, luminescence | activation, % at 20 µM | actives 63% (n = 1,000);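 active = reporter signal at least 30% of the positive control's activation in two or more of four replicate wells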
Large screens that a line does not name were inactive (follow-up assays come after a bar, where shown); ! = a repeat was not active. The sample as a whole holds a higher share of hits than the screen did.

C[n+]1ccc(/C=N/Nc2nc(Cl)c(C#N)c(Cl)c2Cl)cc1	none
COC(=O)C1=C(C)C(c2ccc(OC)cc2OC)NC(=O)N1 (configuration not stated)	none
CCOC(=O)c1c(-c2ccc(C)cc2)csc1NC(=S)NC(=O)c1ccccc1	none
CCCCCCCCCCOC(=O)Cn1c(COc2ccc(OC)cc2)[n+](C)c2ccccc21	XBP1 UPR activ 66 (no result: CHOP inh) | XBP1 UPR conf 44
O=C(N/N=C1\CCCc2c1[nH]c1ccc(Cl)cc21)c1ccncc1	none (no result: CHOP inh)
Cc1cc(C)c(C#N)c(SCC(=O)N2CCCCC2)n1	XBP1 UPR activ 34 | XBP1 UPR conf inactive
CCn1c(=O)c(C(=O)NNS(=O)(=O)c2ccc(C)cc2)c(O)c2ccccc21	none
COc1ccc(OC(=O)COc2ccc(C)cc2)cc1	none
COc1ccccc1CCNC(=O)C1CCN(c2nnc(C)c3c(C)n(-c4ccc(C)cc4)nc23)CC1	XBP1 UPR activ 114 (no result: CHOP inh) | XBP1 UPR conf 139
Cc1ccc(CNC(=O)c2ccc3c(=O)n4c(-c5ccc(C)cc5)csc4nc3c2)cc1	CHOP inh 79, XBP1 UPR activ 46, A1 inh inconclusive | XBP1 UPR conf 120
O=C(Cn1cnc2cc([N+](=O)[O-])ccc2c1=O)Nc1ccccc1-c1ccccc1	none
COc1cc(CN2CCCCC2)ccc1OCc1ccccc1	XBP1 UPR activ 37 (no result: CHOP inh) | XBP1 UPR conf inactive
COc1ccc(C(=O)/C=C/C(=O)N(Cc2ccccc2)C(C(=O)NC2CCCCC2)c2ccncc2)c(O)c1 (configuration not stated)	none
CCCCCCOc1ccc(/C(C)=N/NC2=NCCN2)cc1[N+](=O)[O-]	XBP1 UPR activ 32 | XBP1 UPR conf inactive
O=C(Oc1ccccc1/C=C\C(=O)c1cc2ccccc2o1)c1cccc(F)c1	XBP1 UPR activ 39 | XBP1 UPR conf 60
COc1ccc(CN2CCCCCC2)cc1OC	none (no result: CHOP inh)
CCOc1ccc(N2C(=O)C(=O)/C(=C(/O)c3ccccc3)C2c2ccccc2[N+](=O)[O-])cc1 (configuration not stated)	XBP1 UPR activ 33.6 | XBP1 UPR conf inactive
Cc1ccc2[nH]c3c(c2c1)CCCC3C(N)=O (configuration not stated)	none
COc1ccccc1/C=N\NC(=O)c1ccc(COc2ccc(C)c(C)c2)o1	XBP1 UPR activ 41 (no result: CHOP inh) | XBP1 UPR conf inactive
Cc1ccccc1Nc1nc(N)nc(-c2oc3ccccc3c2C)n1	none
CCn1c(/C=C/c2c(C)[nH]c3ccccc23)nc2ccccc2c1=O	CHOP inh 94.4, XBP1 UPR activ 215.7 | XBP1 UPR conf 81.0
COc1ccc(NC(=O)c2ccccc2NC(=O)CSc2ccc(Cl)cc2)cc1	XBP1 UPR activ 35 | XBP1 UPR conf inactive
CCOc1cc(/C=N/N=C(/N)c2nonc2N)cc(Br)c1OCc1ccc(Cl)cc1	XBP1 UPR activ 70.3 | XBP1 UPR conf 141.8
CCCCOc1ccccc1NC(=O)Cn1c(-c2nonc2N)nc2ccccc21	XBP1 UPR activ 101 (no result: CHOP inh) | XBP1 UPR conf 82
COc1ccc(-c2cc(C#N)nc(Cl)n2)cc1	XBP1 UPR activ 30 | XBP1 UPR conf inactive
O=C1ON=C(c2ccccc2)/C1=C/c1ccc(O)c(O)c1	none (no result: CHOP inh)
CCOC(=O)c1c(NC(=O)CSc2nnc3c(n2)[nH]c2ccc(F)cc23)sc(C(C)=O)c1C	XBP1 UPR activ 62 | XBP1 UPR conf 51
COc1cccc(C(=O)Nc2cc(S(=O)(=O)N3CCCCC3)ccc2OC)c1	none
O=C(NCCCn1ccnc1)c1nn2c(C(F)(F)F)cc(-c3ccc(Br)cc3)nc2c1Cl	XBP1 UPR activ 37 | XBP1 UPR conf 94
COc1cc(-c2nc(-c3ccccc3)c(-c3cccs3)[nH]2)cc(OC)c1OC	none
NS(=O)(=O)c1ccc(CCNC(=O)c2ccc(CS(=O)(=O)c3ccc(Br)cc3)o2)cc1	none (no result: CHOP inh)
CC1CCN(C(=O)c2ccc(NC(=O)CC3SC(N4CCCC4)=NC3=O)cc2)CC1 (configuration not stated)	none (no result: CHOP inh)
COc1ccc(Cc2nnc(N/N=C/c3ccc(N(C)C)cc3)[nH]c2=O)cc1OC	XBP1 UPR activ 31.5 | XBP1 UPR conf 50.8
CN(C)S(=O)(=O)c1ccc(N2CCCC2)c(C(=O)Nc2nccs2)c1	XBP1 UPR activ 60 (no result: CHOP inh) | XBP1 UPR conf 69
COc1ccc(-c2nn(-c3ccccc3)cc2C(=O)N/N=C/c2ccc([N+](=O)[O-])o2)cc1	CHOP inh 90, XBP1 UPR activ 38 | XBP1 UPR conf inactive
CCc1ccc2[nH]c3nc(SCC(=O)NNC(=O)c4ccc(C(C)(C)C)cc4)nnc3c2c1	CHOP inh 89, XBP1 UPR activ 60 | XBP1 UPR conf 42
N#CC1(CCCN2CCCCC2)c2ccccc2CCc2ccccc21	none (no result: CHOP inh)
N#Cc1ccc(-c2ccc(F)cc2)nc1Oc1ccc(Cl)c(Cl)c1	XBP1 UPR activ 38 | XBP1 UPR conf inactive
CC1CCN(C(=O)CSc2nnc(Cc3ccccc3)o2)CC1	none
CC1(C)Cc2nc3oc4c(=O)n(CC(=O)Nc5cccc(Cl)c5)cnc4c3cc2CO1	XBP1 UPR activ 59.0 | XBP1 UPR conf inactive
COc1ccc(/C=N/NC(=O)c2ccco2)cc1Cn1nc(C)cc1C	none
CC(Oc1ccccc1Cl)C(=O)Nc1ccccc1C(=O)N1CCOCC1 (configuration not stated)	XBP1 UPR activ 32.5 (no result: CHOP inh) | XBP1 UPR conf inactive
Cc1ccc(C)c(N2CCN(C(=O)c3cc4sccc4n3C)CC2)c1	none
C=C(C)[C@@H]1CC[C@]2(C(=O)O)CC[C@]3(C)C(CCC4[C@@]5(C)CC[C@H](O)C(C)(C)C5CC[C@]43C)C12 (some centres not stated)	XBP1 UPR activ 40 (no result: CHOP inh) | XBP1 UPR conf inactive
COC(=O)C(NS(=O)(=O)c1ccccc1Br)C(C)C (configuration not stated)	none
CCOC(=O)c1ccc(-c2ccc3c(=O)c4ccccc4n(C)c3c2)cc1F	XBP1 UPR activ 100 (no result: CHOP inh) | XBP1 UPR conf inactive
CC1=CC(C)[C@H](/C=N/n2c(=O)[nH]c3c([nH]c4ccc(Br)cc43)c2=O)C(C)C1 (some centres not stated)	XBP1 UPR activ 80 | XBP1 UPR conf 100
CCOc1ccccc1OCCOCCN1CCN(Cc2ccccc2)CC1	none
COc1cccc(C2Nc3ccc4ccccc4c3C3=C2C(=O)CCC3)c1O (configuration not stated)	XBP1 UPR activ 57 (no result: CHOP inh) | XBP1 UPR conf inactive
N=c1c2c(n(Cc3ccc(F)cc3)c3c1CCC3)CCC2	XBP1 UPR activ 149 | XBP1 UPR conf inactive
CCCc1nnc(NC(=O)Cn2c(=O)oc3cc(Br)ccc32)s1	none
COc1ccc(CCNC(=O)CSCc2ccc(F)cc2)cc1OC	none
COc1ccc(S(=O)(=O)N2CCN(S(=O)(=O)c3ccc4c(c3)OCCO4)CC2)cc1	XBP1 UPR activ 38 | XBP1 UPR conf inactive
